Experimental data: ChEMBL document CHEMBL5032518, “Discovery of a cryptic site at the interface 2 of TEAD - Towards a new family of YAP/TAZ-TEAD inhibitors” (Eur J Med Chem, 2021)
Activity calls are given as the source filed them. The rule behind the calls is not given here.

What was measured:
HEK293T = test: Inhibition of TEAD (unknown origin) transfected in HEK293T cells assessed as inhibition of TEAD transcriptional activity at 10 uM measured after 16 hrs by luciferase reporter gene assay; assay type: cell-based; conditions: Homo sapiens
Procedure, shortened: (§1)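 HEK293T cells transfected with a TEAD luciferase reporter (8xGTIIC-Luciferase) and treated at 10 µM for 16 h. References were dasatinib at 100 nM and MGH-CP1 at 10 µM. β-Galactosidase activity used both to normalize luciferase and to estimate cytotoxicity; viability also checked visually. At least three independent experiments in biological triplicate; Kruskal-Wallis tests.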

HEK-293T = test: Cytotoxicity against human HEK293T cells transfected with TEAD assessed as reduction of beta-galactosidase activity at 10 uM measured after 16 hrs by luciferase reporter gene assay; assay type: cell-based; procedure, shortened: as §1
[1] = target: T1, Transcriptional enhancer factor TEF-4 (Homo sapiens, UniProt Q15562); test: Binding affinity to eGFP-fused human TEAD2 (217 to 447 residues) expressed in CHO-K1 cells by microscale thermophoresis analysis
Procedure, shortened: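 MST on GFP-labeled hTEAD2_217-447 in CHO-K1 cell lysate, MST power 40%. hYAP_50-102 used as control binder. Kd determined; triplicate runs on three independent cell cultures, mean ± SD.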

[2] = Inhibition of TEAD (unknown origin) transfected in HEK293T cells assessed as inhibition of TEAD transcriptional activity measured after 24 hrs by luciferase reporter gene assay; assay type: cell-based; conditions: Homo sapiens, HEK-293T
[3] = target: T1, Transcriptional enhancer factor TEF-4; test: Binding affinity to external surface of N-terminal His6-tagged human TEAD2 (217 to 447 residues) expressed in Escherichia coli BL21(DE3) assessed as melting temperature by Nano Differential scanning fluorometry
Procedure, shortened: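 Thermal stability of hTEAD2_217-447 measured by NanoDSF, which reads intrinsic aromatic-residue fluorescence, with and without ligand.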

[4] = Inhibition of TEAD4/Yap1 (unknown origin) interaction measured after 24 hrs by fluorescence polarization assay; design: species or system Homo sapiens
SH-SY5Y [5] = test: Effect on CTGF mRNA expression in human SH-SY5Y cells lacking YAP/TAZ expression at 10 uM measured after 24 hrs by qRT-PCR analysis; assay type: functional, cell-based
[6] = Inhibition of TEAD (unknown origin) transfected in HEK293T cells assessed as inhibition of TEAD transcriptional activity measured after 16 hrs by luciferase reporter gene assay; assay type: cell-based; conditions: Homo sapiens, HEK-293T
Procedure, shortened: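 HEK293T cells transfected with the 8xGTIIC-Luciferase TEAD reporter. Dose-response curves used to derive IC50, with luciferase normalized to β-galactosidase.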

HeLa [7] = test: Inhibition of YAP/TAZ-TEAD interaction in human HeLa cells assessed as reduction in CTGF protein expression at 10 uM measured after 48 hrs by western blot analysis; assay type: cell-based
MDA-MB-231 [8] = test: Antiproliferative activity against human MDA-MB-231 cells assessed as reduction in cell proliferation at 5 uM measured after 48 hrs by IncuCyte live-cell imaging assay; assay type: functional
Procedure, shortened: (§2)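 MDA-MB-231 cells plated in triplicate at low density (2.5 × 10³ cells/well) in low serum (0.2%). Test agent added at several concentrations 24 h after plating. Cell number tracked by live-cell imaging every 3 h for up to 72 h; independent triplicates, mean ± SD, n = 3.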

SH-SY5Y [9] = test: Effect on Cyr61 protein expression in human SH-SY5Y cells lacking YAP/TAZ expression at 10 uM measured after 48 hrs by western blot analysis; assay type: functional, cell-based
HeLa [10] = test: Inhibition of YAP/TAZ-TEAD interaction in human HeLa cells assessed as reduction in Cyr61 mRNA expression at 10 uM measured after 24 hrs by qRT-PCR analysis; assay type: cell-based
HeLa [11] = test: Inhibition of YAP/TAZ-TEAD interaction in human HeLa cells assessed as reduction in CTGF mRNA expression at 10 uM measured after 24 hrs by qRT-PCR analysis; assay type: cell-based
SH-SY5Y [12] = test: Effect on AXL mRNA expression in human SH-SY5Y cells lacking YAP/TAZ expression at 10 uM measured after 24 hrs by qRT-PCR analysis; assay type: functional, cell-based
HeLa [13] = test: Inhibition of YAP/TAZ-TEAD interaction in human HeLa cells assessed as reduction in Cyr61 protein expression at 10 uM measured after 48 hrs by western blot analysis; assay type: cell-based
MDA-MB-231 [14] = test: Inhibition of YAP/TAZ-TEAD interaction in human MDA-MB-231 cells assessed as reduction in Cyr61 mRNA expression at 10 uM measured after 24 hrs by qRT-PCR analysis; assay type: cell-based
Procedure, shortened: (§3)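 MDA-MB-231 cells exposed to 10 µM for 24 h, with DMSO and dasatinib (100 nM) as controls. Total RNA purified, integrity checked on agarose gel. RT-qPCR with gene-specific primers; relative expression by 2^-ΔΔCt normalized to MAN2B1. At least triplicates; Kruskal-Wallis tests.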

MDA-MB-231 [15] = test: Inhibition of YAP/TAZ-TEAD interaction in human MDA-MB-231 cells assessed as reduction in AXL mRNA expression at 10 uM measured after 24 hrs by qRT-PCR analysis; assay type: cell-based; procedure, shortened: as §3
HeLa [16] = test: Inhibition of YAP/TAZ-TEAD interaction in human HeLa cells assessed as reduction in Survivin protein expression at 10 uM measured after 48 hrs by western blot analysis; assay type: cell-based
SH-SY5Y [17] = test: Effect on CTGF protein expression in human SH-SY5Y cells lacking YAP/TAZ expression at 10 uM measured after 48 hrs by western blot analysis; assay type: functional, cell-based
MDA-MB-231 [18] = test: Inhibition of YAP/TAZ-TEAD interaction in human MDA-MB-231 cells assessed as reduction in CTGF mRNA expression at 10 uM measured after 24 hrs by qRT-PCR analysis; assay type: cell-based; procedure, shortened: as §3
MDA-MB-231 [19] = test: Inhibition of YAP/TAZ-TEAD interaction in human MDA-MB-231 cells assessed as reduction in Cyr61 protein expression at 10 uM measured after 48 hrs by western blot analysis; assay type: cell-based
Procedure, shortened: (§4)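 MDA-MB-231 cells grown in DMEM with 0.2% heat-inactivated FBS and 2 mM L-glutamine, and exposed to 10 µM for 48 h, with dasatinib at 100 nM as control. Total extracts prepared in RIPA-based buffer with protease/phosphatase inhibitors, then Western blot. At least three independent experiments in biological triplicate.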

MDA-MB-231 [20] = test: Inhibition of YAP/TAZ-TEAD interaction in human MDA-MB-231 cells assessed as reduction in Survivin protein expression at 10 uM measured after 48 hrs by western blot analysis; assay type: cell-based; procedure, shortened: as §4
SH-SY5Y [21] = test: Effect on AXL protein expression in human SH-SY5Y cells lacking YAP/TAZ expression at 10 uM measured after 48 hrs by western blot analysis; assay type: functional, cell-based
SH-SY5Y [22] = test: Effect on Survivin protein expression in human SH-SY5Y cells lacking YAP/TAZ expression at 10 uM measured after 48 hrs by western blot analysis; assay type: functional, cell-based
HeLa [23] = test: Inhibition of YAP/TAZ-TEAD interaction in human HeLa cells assessed as reduction in AXL protein expression at 10 uM measured after 48 hrs by western blot analysis; assay type: cell-based
MDA-MB-231 [24] = test: Inhibition of YAP/TAZ-TEAD interaction in human MDA-MB-231 cells assessed as reduction in CTGF protein expression at 10 uM measured after 48 hrs by western blot analysis; assay type: cell-based; procedure, shortened: as §4
HeLa [25] = test: Inhibition of YAP/TAZ-TEAD interaction in human HeLa cells assessed as reduction in AXL mRNA expression at 10 uM measured after 24 hrs by qRT-PCR analysis; assay type: cell-based
MDA-MB-231 [26] = test: Antiproliferative activity against human MDA-MB-231 cells assessed as reduction in cell proliferation at 10 uM measured after 48 hrs by IncuCyte live-cell imaging assay; assay type: functional; procedure, shortened: as §2
MDA-MB-231 [27] = test: Inhibition of YAP/TAZ-TEAD interaction in human MDA-MB-231 cells assessed as reduction in AXL protein expression at 10 uM measured after 48 hrs by western blot analysis; assay type: cell-based; procedure, shortened: as §4
SH-SY5Y [28] = test: Effect on Cyr61 mRNA expression in human SH-SY5Y cells lacking YAP/TAZ expression at 10 uM measured after 24 hrs by qRT-PCR analysis; assay type: functional, cell-based

T1 sequence (Q15562 whole entry, the tested form may be a part): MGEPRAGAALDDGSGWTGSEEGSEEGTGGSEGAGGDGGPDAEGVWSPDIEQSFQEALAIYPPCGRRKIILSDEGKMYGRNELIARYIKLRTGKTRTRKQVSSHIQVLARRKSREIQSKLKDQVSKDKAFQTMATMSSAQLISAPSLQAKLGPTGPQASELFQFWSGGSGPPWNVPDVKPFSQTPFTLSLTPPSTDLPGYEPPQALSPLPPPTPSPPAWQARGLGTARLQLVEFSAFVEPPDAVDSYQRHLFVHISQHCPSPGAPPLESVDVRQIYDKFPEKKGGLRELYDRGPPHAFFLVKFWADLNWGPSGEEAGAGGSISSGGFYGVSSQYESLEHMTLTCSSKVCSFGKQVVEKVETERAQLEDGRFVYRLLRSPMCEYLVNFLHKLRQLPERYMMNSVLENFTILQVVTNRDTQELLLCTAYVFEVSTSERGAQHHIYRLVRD

O=C(O)CCn1cc(C(=O)NCc2ccccc2)c(-c2ccc(Cl)c(Cl)c2)n1
inhibition (HEK293T): inactive

NCCCCn1cc(C(=O)NCc2ccccc2)c(-c2ccc(Cl)c(Cl)c2)n1
Activity (HEK-293T): Toxic

O=C(O)CCn1cc(C(=O)NCCc2ccccc2)c(-c2ccc(Cl)c(Cl)c2)n1
Kd [1]: 5.1 µM
inhibition (HEK293T): inactive

COc1ccc2c(c1)/C(=N/NC(=O)c1nnn(-c3ccccc3N)c1-c1ccc(Cl)c(Cl)c1)C(=O)N2
IC50 [2]: 1.7 µM

O=C(O)c1cccnc1Nc1cccc(C(F)(F)F)c1
Tm [3]: 50.3 °C

Nc1nonc1-n1nnc(C(=O)N/N=C2\C(=O)Nc3ccccc32)c1-c1ccc(Cl)c(Cl)c1
IC50 [2]: 6.5 µM

NCCn1cc(C(=O)NCc2ccccc2)c(-c2ccc(Cl)c(Cl)c2)n1
Activity (HEK-293T): Toxic

NCCCn1cc(C(=O)NCCc2ccccc2)c(-c2ccc(Cl)c(Cl)c2)n1
Activity (HEK-293T): Toxic

O=C(O)CCCn1cc(C(=O)NCCc2ccccc2)c(-c2ccc(Cl)c(Cl)c2)n1
inhibition (HEK293T): inactive

O=C(CCl)c1ccccc1Nc1cccc(C(F)(F)F)c1
EC50 [4]: 5.9 µM

NCCCn1cc(C(=O)NCc2ccccc2)c(-c2ccc(Cl)c(Cl)c2)n1
Activity (HEK-293T): Toxic

CCOC(=O)c1cn(CCCN)nc1-c1ccc(Cl)c(Cl)c1
inhibition (HEK293T): Active

O=C(O)CCCn1cc(C(=O)NCc2ccccc2)c(-c2ccc(Cl)c(Cl)c2)n1
Kd [1]: 4.6 µM
inhibition (HEK293T): inactive

NCCCCn1cc(C(=O)NCCc2ccccc2)c(-c2ccc(Cl)c(Cl)c2)n1
Activity (HEK-293T): Toxic

CCOC(=O)c1cn(CCCCN)nc1-c1ccc(Cl)c(Cl)c1
Activity (SH-SY5Y [5]): inactive
IC50 [6]: 4.5 µM
inhibition (HeLa [7]): Active
inhibition at 5 µM (MDA-MB-231 [8]): 40%
Activity (SH-SY5Y [9]): inactive
inhibition (HeLa [10]): Active
inhibition (HeLa [11]): Active
Activity (SH-SY5Y [12]): inactive
inhibition (HeLa [13]): Active
inhibition (MDA-MB-231 [14]): Active
inhibition (MDA-MB-231 [15]): Active
inhibition (HeLa [16]): Active
Activity (SH-SY5Y [17]): inactive
inhibition (MDA-MB-231 [18]): Active
Kd [1]: 35 µM
inhibition (MDA-MB-231 [19]): Active
inhibition (MDA-MB-231 [20]): Active
Activity (SH-SY5Y [21]): inactive
Activity (SH-SY5Y [22]): inactive
inhibition (HeLa [23]): Active
inhibition (HEK293T): Active
inhibition (MDA-MB-231 [24]): Active
inhibition (HeLa [25]): Active
inhibition at 10 µM (MDA-MB-231 [26]): 60%
inhibition (MDA-MB-231 [27]): Active
Activity (SH-SY5Y [28]): inactive
